# Measured values from ChEMBL document CHEMBL5058577, “EUbOPEN Chemogenomics Library 2 (Multiplex)” (2022).
# Tested on: U2OS
# Test: Multiplex assay against U2OS
# Format: toxicity, cell-based
# Conditions: human
# How it was run: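 Imaging took place on a CQ1 microscope at 37°C and 5% CO2 once compound had been added to live cells stained at seeding with Hoechst33342, BioTracker Green Microtubule Cytoskeleton Dye, MitoTracker Red and Annexin V Alexa Fluor 680. CellPathfinder machine-learning gating classed cells as Hoechst high-intensity objects or normal cells, classed normal cells as having healthy, pyknosed or fragmented nuclei, and classed pyknosed cells as mitotic or apoptotic. Tubulin, mitochondrial-mass and membrane-permeability phenotypes are per cents of the healthy-nucleus cells.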
# [1] = 12 h, 1 µM, compound concentration 1 uM, replicate 1
# [2] = 12 h, 1 µM, compound concentration 1 uM, replicate 2
# [3] = 12 h, 10 µM, compound concentration 10 uM, replicate 1
# [4] = 12 h, 10 µM, compound concentration 10 uM, replicate 2
# [5] = 24 h, 1 µM, compound concentration 1 uM, replicate 1
# [6] = 24 h, 1 µM, compound concentration 1 uM, replicate 2
# [7] = 24 h, 10 µM, compound concentration 10 uM, replicate 1
# [8] = 24 h, 10 µM, compound concentration 10 uM, replicate 2
# [9] = 48 h, 1 µM, compound concentration 1 uM, replicate 1
# [10] = 48 h, 1 µM, compound concentration 1 uM, replicate 2
# [11] = 48 h, 10 µM, compound concentration 10 uM, replicate 1
# [12] = 48 h, 10 µM, compound concentration 10 uM, replicate 2
smiles,measurement,setting,value
CCn1c(-c2nc3cc(C(=O)N4CCCC(N)C4)ccc3n2C)cc2ccccc21.Cl (stereo unspecified),Population Apoptotic (%),[1],61%
same,Population Fragmented Nuclei (%),[1],22%
same,Population Healthy Nuclei (%),[1],67%
same,Population Hoechst High Intensity Objects (%),[1],0%
same,Population Membrane Permeable-Phenotype (%),[1],4%
same,Population Mitochondria Different-Phenotype (%),[1],3%
same,Population Mitotic Cells (%),[1],38%
same,Population Normal (%),[1],99%
same,Population Pyknosed Nuclei (%),[1],9%
same,Population Tubulin-Different-Phenotype (%),[1],2%
same,Total Cell Count,[1],213
same,Population Apoptotic (%),[2],100%
same,Population Fragmented Nuclei (%),[2],18%
same,Population Healthy Nuclei (%),[2],77%
same,Population Hoechst High Intensity Objects (%),[2],5%
same,Population Membrane Permeable-Phenotype (%),[2],15%
same,Population Mitochondria Different-Phenotype (%),[2],18%
same,Population Mitotic Cells (%),[2],0%
same,Population Normal (%),[2],94%
same,Population Pyknosed Nuclei (%),[2],3%
same,Population Tubulin-Different-Phenotype (%),[2],13%
same,Total Cell Count,[2],90
same,Population Apoptotic (%),[3],48%
same,Population Fragmented Nuclei (%),[3],24%
same,Population Healthy Nuclei (%),[3],56%
same,Population Hoechst High Intensity Objects (%),[3],2%
same,Population Membrane Permeable-Phenotype (%),[3],34%
same,Population Mitochondria Different-Phenotype (%),[3],29%
same,Population Mitotic Cells (%),[3],51%
same,Population Normal (%),[3],97%
same,Population Pyknosed Nuclei (%),[3],19%
same,Population Tubulin-Different-Phenotype (%),[3],27%
same,Total Cell Count,[3],277
same,Population Apoptotic (%),[4],54%
same,Population Fragmented Nuclei (%),[4],21%
same,Population Healthy Nuclei (%),[4],60%
same,Population Hoechst High Intensity Objects (%),[4],1%
same,Population Membrane Permeable-Phenotype (%),[4],25%
same,Population Mitochondria Different-Phenotype (%),[4],55%
same,Population Mitotic Cells (%),[4],45%
same,Population Normal (%),[4],98%
same,Population Pyknosed Nuclei (%),[4],18%
same,Population Tubulin-Different-Phenotype (%),[4],48%
same,Total Cell Count,[4],135
same,Population Apoptotic (%),[5],82%
same,Population Fragmented Nuclei (%),[5],22%
same,Population Healthy Nuclei (%),[5],68%
same,Population Hoechst High Intensity Objects (%),[5],1%
same,Population Membrane Permeable-Phenotype (%),[5],6%
same,Population Mitochondria Different-Phenotype (%),[5],3%
same,Population Mitotic Cells (%),[5],17%
same,Population Normal (%),[5],98%
same,Population Pyknosed Nuclei (%),[5],9%
same,Population Tubulin-Different-Phenotype (%),[5],3%
same,Total Cell Count,[5],249
same,Population Apoptotic (%),[6],66%
same,Population Fragmented Nuclei (%),[6],25%
same,Population Hoechst High Intensity Objects (%),[6],3%
same,Population Membrane Permeable-Phenotype (%),[6],14%
same,Population Mitochondria Different-Phenotype (%),[6],13%
same,Population Mitotic Cells (%),[6],33%
same,Population Normal (%),[6],96%
same,Population Pyknosed Nuclei (%),[6],5%
same,Population Tubulin-Different-Phenotype (%),[6],13%
same,Total Cell Count,[6],112
same,Population Apoptotic (%),[7],62%
same,Population Fragmented Nuclei (%),[7],27%
same,Population Healthy Nuclei (%),[7],54%
same,Population Hoechst High Intensity Objects (%),[7],2%
same,Population Membrane Permeable-Phenotype (%),[7],16%
same,Population Mitochondria Different-Phenotype (%),[7],34%
same,Population Mitotic Cells (%),[7],38%
same,Population Normal (%),[7],97%
same,Population Pyknosed Nuclei (%),[7],17%
same,Population Tubulin-Different-Phenotype (%),[7],11%
same,Total Cell Count,[7],288
same,Population Apoptotic (%),[8],73%
same,Population Fragmented Nuclei (%),[8],19%
same,Population Healthy Nuclei (%),[8],64%
same,Population Hoechst High Intensity Objects (%),[8],3%
same,Population Membrane Permeable-Phenotype (%),[8],20%
same,Population Mitochondria Different-Phenotype (%),[8],53%
same,Population Mitotic Cells (%),[8],26%
same,Population Normal (%),[8],96%
same,Population Pyknosed Nuclei (%),[8],16%
same,Population Tubulin-Different-Phenotype (%),[8],26%
same,Total Cell Count,[8],146
same,Population Apoptotic (%),[9],75%
same,Population Fragmented Nuclei (%),[9],16%
same,Population Healthy Nuclei (%),[9],76%
same,Population Hoechst High Intensity Objects (%),[9],2%
same,Population Membrane Permeable-Phenotype (%),[9],8%
same,Population Mitochondria Different-Phenotype (%),[9],3%
same,Population Mitotic Cells (%),[9],25%
same,Population Normal (%),[9],97%
same,Population Pyknosed Nuclei (%),[9],6%
same,Population Tubulin-Different-Phenotype (%),[9],5%
same,Total Cell Count,[9],354
same,Population Apoptotic (%),[10],70%
same,Population Fragmented Nuclei (%),[10],22%
same,Population Healthy Nuclei (%),[10],70%
same,Population Hoechst High Intensity Objects (%),[10],4%
same,Population Membrane Permeable-Phenotype (%),[10],10%
same,Population Mitochondria Different-Phenotype (%),[10],9%
same,Population Mitotic Cells (%),[10],30%
same,Population Normal (%),[10],95%
same,Population Pyknosed Nuclei (%),[10],7%
same,Population Tubulin-Different-Phenotype (%),[10],8%
same,Total Cell Count,[10],145
same,Population Apoptotic (%),[11],78%
same,Population Fragmented Nuclei (%),[11],26%
same,Population Healthy Nuclei (%),[11],53%
same,Population Hoechst High Intensity Objects (%),[11],5%
same,Population Membrane Permeable-Phenotype (%),[11],23%
same,Population Mitochondria Different-Phenotype (%),[11],22%
same,Population Mitotic Cells (%),[11],21%
same,Population Normal (%),[11],94%
same,Population Pyknosed Nuclei (%),[11],19%
same,Population Tubulin-Different-Phenotype (%),[11],11%
same,Total Cell Count,[11],353
same,Population Apoptotic (%),[12],77%
same,Population Fragmented Nuclei (%),[12],18%
same,Population Healthy Nuclei (%),[12],64%
same,Population Hoechst High Intensity Objects (%),[12],6%
same,Population Membrane Permeable-Phenotype (%),[12],24%
same,Population Mitochondria Different-Phenotype (%),[12],39%
same,Population Mitotic Cells (%),[12],22%
same,Population Normal (%),[12],93%
same,Population Pyknosed Nuclei (%),[12],16%
same,Population Tubulin-Different-Phenotype (%),[12],19%
same,Total Cell Count,[12],173
